Source: article PMC3544189 (ACS medicinal chemistry letters, 2012)
Entries after “also recorded” stand apart in the source; their conditions may differ.

Key:
[1] = tested on: chymotrypsin-like activity of human 20S proteasome; format: biochemical; details: for Proteasome activation (in words): chymotrypsin-like activity, absence of PA28
How it was run: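 Without PA28, proteasome was exposed to test compound. Chymotrypsin-like activity was followed by cleavage of the fluorogenic substrate Suc-LLVY-AMC, read in relative fluorescence units against a proteasome-plus-substrate background. EC50 was the concentration raising activity to 50% of its maximum level. Values are mean ± SD of three independent experiments.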

proteasome [2] = details: cited from earlier work
[3] = tested on: chymotrypsin-like proteasome activity (20S proteasome + PA28); experiment: Inhibition of chymotrypsin-like proteasome activity in the presence of PA28; format: biochemical, human
How it was run: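 The proteasome was activated by the cellular activator PA28 and then exposed to test compound. Chymotrypsin-like activity was read by Suc-LLVY-AMC fluorescence, with proteasome plus substrate as background. IC50 was the concentration inhibiting PA28-present chymotrypsin-like activity by 50%. Values are mean ± SD of three independent experiments.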

[4] = tested on: PA28-activated proteasome inhibited by Aβ1-42; experiment: Antagonism of Aβ1-42 inhibition of PA28-activated proteasome by compound 2; format: biochemical; details: compound 2 at 14, 28, 56 μM; Aβ1-42 10 μg/ml; PA28 1.8 μg/ml
proteasome [5] = details: cited from earlier work; remark: listed apart in the source
proteasome [6] = details: cited from earlier work; remark: listed apart in the source
[7] = target: PA28-activated proteasome; experiment: Inhibition of PA28-activated proteasome by Aβ1-42; format: biochemical; details: PA28 1.8 μg/ml

| Compound | Proteasome activation (in words) [1] | Proteasome inhibition (in words) [3] | other results |
| --- | --- | --- | --- |
| CNC(=O)CC[C@@H](C)[C@H]1CC[C@H]2[C@@H]3CC[C@@H]4C[C@H](OC(=O)CCCCCC(=O)O)CC[C@]4(C)[C@H]3CC[C@]12C [Compound 4] | completely abrogated the proteasome activation activity | – | – |
| polylysine | – | – | Concentration reported for proteasome activation (proteasome [2]): 1 mg/mL |
| CCOC(=O)CC[C@@H](C)[C@H]1CC[C@H]2[C@@H]3CC[C@@H]4C[C@H](OC(=O)CCCCCC(=O)O)CC[C@]4(C)[C@H]3CC[C@]12C [Compound 3] | completely abrogated the proteasome activation activity | – | – |
| C/C=C1/[C@H](O[C@@H]2O[C@H](CO)[C@@H](O)[C@H](O)[C@H]2O)OC=C(C(=O)OC)[C@H]1CC(=O)OCCc1ccc(O)c(O)c1 [Oleuropein, reference compound] | did not show any significant activity; also recorded: did not activate the proteasome | – | Proteasome activation over background proteasome activity (proteasome [2]; absence of cellular proteasome activators): approximately 1.5 fold; Concentration reported to enhance proteasome activities in vitro (proteasome [2]): 0.5 µg/mL |
| COC(=O)CC[C@@H](C)[C@H]1CC[C@H]2[C@@H]3CC[C@@H]4C[C@H](NC(=O)CCCCCC(=O)O)CC[C@]4(C)[C@H]3CC[C@]12C [Compound 6] | – | – | Increase of proteasome activation activity relative to compound 2 ([1]; C3 amide versus C3 ester): approximately two-fold |
| COC(=O)CC[C@@H](C)[C@H]1CC[C@H]2[C@@H]3CC[C@@H]4C[C@@H](OC(=O)CCCCCC(=O)O)CC[C@]4(C)[C@H]3CC[C@]12C [Compound 5] | did not activate the proteasome | inhibited the proteasome | – |
| COC(=O)CC[C@@H](C)[C@H]1CC[C@H]2[C@@H]3CC[C@@H]4C[C@@H](N)CC[C@]4(C)[C@H]3CC[C@]12C [Compound 9, 3-β-amino-lithocholic acid methyl ester] | did not activate the proteasome | inhibited the proteasome | – |
| COC(=O)CC[C@@H](C)[C@H]1CC[C@H]2[C@@H]3CC[C@@H]4C[C@H](OC(=O)CCCCCC(=O)O)CC[C@]4(C)[C@H]3CC[C@]12C [Compound 2, 3α-O-pimeloyl-lithocholic acid methyl ester] | active in proteasome activation | – | Antagonism of Aβ1-42-mediated proteasome inhibition (in words) [4]: antagonized the Aβ1-42-mediated proteasome inhibition in a dose dependent manner; also recorded: potently antagonized; also recorded: completely reverse; Proteasome inhibition in previous study (in words) (proteasome [5]): inactive in proteasome inhibition |
| C[C@H](CCC(=O)O)[C@H]1CC[C@H]2[C@@H]3CC[C@@H]4C[C@H](O)CC[C@]4(C)[C@H]3CC[C@]12C [Lithocholic acid, lithocholic acid, reference compound] | did not activate the proteasome | weak proteasome inhibitor | – |
| COC(=O)CC[C@@H](C)[C@H]1CC[C@H]2[C@@H]3CC[C@@H]4C[C@@H](NC(=O)CCCCCC(=O)O)CC[C@]4(C)[C@H]3CC[C@]12C [Compound 7] | did not activate the proteasome | inhibited the proteasome | – |
| CN(C)c1ccc2nc3ccc(=[N+](C)C)cc-3sc2c1 [methylene blue] | – | – | Enhancement of proteasome activity (in words) (proteasome [6]): slightly enhance proteasome activity |
| Aβ1-42: amyloid beta peptide 1-42, the likely pathogenic form of Aβ | – | – | Inhibition of PA28-activated proteasome (in words) [7]: inhibited the proteasome in a dose dependent manner |
| CCCCCCCCCCCCOS(=O)(=O)[O-].[Na+] [SDS] | – | – | Concentration reported for proteasome activation (proteasome [2]): 0.05% |
